Statin myotox sup: suppression of simvastatin myotoxicity; C2C12 myotubes + simvastatin, ATP luminescence, 48 h; scaled: DMSO 0, geranylgeraniol control 100; rescue of ATP level, % at 7.49 µM; 330,000 compounds, 0.78% hits; AID 602340;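 active = mean ATP rescue above about 67%, or every replicate alone reaching that limit, limit read from the data, passing the limit was not always enough; inconclusive = no clear call, values can overlap the other calls; inactive = mean under the limit and some replicate under it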;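 also: myotubes were challenged with 10 µM simvastatin during compound exposure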
Cneo AK release: causes C. neoformans cell lysis | lysis activity, % at 15 µM | adenylate kinase release luminescence, 4 h; normalised: neutral wells 0, clomiphene wells 100 | 360,000 compounds, 0.2% hits;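 active = mean lysis activity across replicates of at least 80%, whatever share of replicates individually reach that level; inactive = mean lysis activity below 80%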
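Signal: Adenylate kinase release luminescence | Assay system: Log-phase Cryptococcus neoformans yeast cells | Input: Cells at 5 × 10^6 per mL | Buffer or medium: Fresh YPD growth medium | Compound: Single dose | Schedule: Static 4 h at 37 °C with compound, 1 h detection | Controls: Clomiphene | Read-out: Luminescence rise reflecting yeast cell lysis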
DENV2 CPE rescue: protects cells from dengue virus 2 cytopathic effect | CPE inhibition, % at 9.99 µM | DENV2-infected cells, cytopathic effect rescue, plate reader | 350,000 compounds, 1.7% hits | AID 651640; in the data active = CPE inhibition above about 20%, passing the limit was not always enough; inconclusive = no clear call, values can overlap the other calls; tested in BHK-21 cells
Xi reactivation: X-chromosome reactivation activator. XiGFP mouse fibroblasts, % GFP-positive cells imaging, 3 d; cells co-treated with 5-aza-dC sensitizer; scaled so ellipticine positive control = 100%. activation, % at 7.58 µM. 360,000 compounds, 0.055% hits;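 active = mean normalized replicate activation at least 10% and every replicate at or above 10%; inconclusive = only one of the two criteria met; inactive = mean below 10% and not all replicates reach 10%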
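Assay system: SV40-immortalized XiGFP fibroblast cells, line 68-5-11; buffer or medium: DMEM plus 5-aza-dC sensitizer; compound: one concentration, pinned; timing: compounds 3 days, fix/stain 15 min at room temperature; benchmarks: positive control ellipticine, 6 µM final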
Hits are given with their value; . = inactive; ? = inconclusive; / = no result given; ! = not active in a repeat. Only some compounds are listed: those with a hit (about 2.1% of all), similar ones and a draw of the others.

SMILES	Statin myotox sup	Cneo AK release	DENV2 CPE rescue	Xi reactivation
O=C(Nc1nccs1)[C@H]1[C@H](CO)[C@H]2Cn3c(cccc3=O)[C@H]2N1C(=O)C1CCCC1	/	/	.	.
COc1ccc(CCN=C(N)C(C)c2ccccc2)cc1OC (stereo not given)	.	.	.	.
CCC(C)(C)NC(=O)CN(C(=O)CNS(=O)(=O)c1ccc(C)cc1)c1ccc2c(c1)OCCO2	.	.	/	/
Nc1nc(C2CC2)c(Sc2sc(N)nc2C2CC2)s1	69.4	.	/	/
CO[C@H]1CN(C)C(=O)c2ccc(NC(=O)c3cnccn3)cc2OC[C@H](C)N(C(=O)C2CC2)C[C@@H]1C	.	.	.	.
O=C1N2CCCc3cccc(c32)C12Nc1ccccc1S2 (stereo not given)	152	.	/	/
CCC12CC3CC(C1)CC(C(=O)NNC(N)=O)(C3)C2	105.7	.	.	.
CSc1ccccc1NC(=O)c1ccccc1N(Cc1ccccc1)S(C)(=O)=O	102	.	.	/
CO[C@H]1CN(C)C(=O)c2ccc(NC(=O)c3nc4ccccc4s3)cc2OC[C@H](C)N(Cc2ccncc2)C[C@H]1C	.	.	.	.
O=C(C1=C[C@@H](c2ccc(C(F)(F)F)cc2)C[C@@H](OCc2ccc(CO)cc2)O1)N1CCCCCCC1	/	.	.	/
Cc1c(/C=N/NC(=O)CNc2ccccc2)c2ccccn2c1C(=O)c1ccncc1	/	/	35	.
O=C(C1CCCCC1)N1CC(=O)N2[C@@H](CO)[C@@H](c3ccc(Br)cc3)[C@@H]2C1	/	/	?	.
CCOC(=O)c1ccc(NC(=S)N2CCCC(C(=O)OCC)C2)cc1 (stereo not given)	90.0	.	.	.
O=C(Cn1cc(CN2C(=O)COC[C@H]2c2ccccc2)nn1)Nc1nccs1	/	.	.	/
COC(=O)c1c(C)noc1-c1cc(C)on1	102	.	/	/
CC(C)CC#Cc1cnc2c(c1)C(=O)N([C@H](C)CO)C[C@@H](C)[C@@H](CN(C)C(=O)c1cccc(F)c1)O2	.	.	?	.
CCC(=O)NC[C@@H]1[C@@H](c2ccc(-c3ccc(OC)cc3)cc2)[C@@H](CO)N1C(C)=O	/	/	42	.
COc1ccc(S(=O)(=O)N(C)C[C@H]2Oc3c(NC(=O)c4ccncc4)cccc3C(=O)N([C@H](C)CO)C[C@@H]2C)cc1	.	.	25!	.
Cc1ccccc1-c1ccc([C@@H]2[C@H]3CN(C(=O)Nc4ccccc4)CCCCN3[C@H]2CO)cc1	/	.	61	.
CCCNC(=O)N(C)C[C@H]1Oc2ncc(-c3ccncc3)cc2C(=O)N([C@@H](C)CO)C[C@@H]1C	.	.	.	.
C/C=C/c1ccc2c(c1)O[C@H](CN(C)C(=O)c1cnccn1)[C@H](C)CN([C@H](C)CO)S2(=O)=O	.	.	.	.
CO[C@@H]1CN(C)C(=O)c2cc(NC(=O)c3cc(C)on3)ccc2OC[C@H](C)N(C(C)=O)C[C@H]1C	.	.	.	.
Cc1noc(C)c1NC(=O)N(C)C[C@H]1OCCCC[C@@H](C)Oc2ccc(NS(=O)(=O)c3cn(C)cn3)cc2C(=O)N([C@@H](C)CO)C[C@@H]1C	.	.	.	.
COCCn1nnnc1C(c1ccccc1)N1CCN(Cc2ccc3c(c2)OCO3)CC1 (stereo not given)	108	.	/	/
COCC(=O)N(C)C[C@H]1Oc2cc(-c3ccc(C)cc3)ccc2S(=O)(=O)N([C@@H](C)CO)C[C@@H]1C	.	.	.	.
SMILES	Statin myotox sup	Cneo AK release	DENV2 CPE rescue	Xi reactivation
C/C(=N/NC(=O)CCC(=O)Nc1cccc(Cl)c1)c1ccc(C)cc1	/	/	28	.
C[C@@H]1CN([C@@H](C)CO)S(=O)(=O)c2ccc(C#Cc3ccncc3)cc2O[C@H]1CN(C)C(=O)C1CCOCC1	.	.	.	.
COc1cccc(CNc2ccccc2O)c1OCc1ccccc1F	96.1	.	/	.
C[C@H]1CN([C@@H](C)CO)C(=O)c2cc(C3=CCCC3)cnc2O[C@@H]1CN(C)Cc1ccccc1F	.	.	.	.
O=S(=O)(Nc1nc2c(s1)CCCC2)c1ccc2ccccc2c1	122.6	.	/	/
CC(=O)N1[C@@H](CO)[C@H](c2ccccc2)[C@@H]1CN(CC(C)C)C(=O)c1ccccn1	.	.	27	.
CNC(=O)C[C@H]1CC[C@@H]2[C@H](COC[C@@H](O)CN2C(=O)c2ccccn2)O1	.	.	.	.
COc1ccc(-c2cc(NC(C)=O)c3ncc(-c4cccc(C(C)=O)c4)n3c2)cc1OC	.	.	48.8	.
COc1ccc(CNC(=O)C[C@H]2C=C[C@@H](NC(=O)c3ccc4c(c3)OCO4)[C@H](CO)O2)cc1	.	.	?	.
CCOc1cc(NC(=O)C2CC2)c(OCC)cc1NC(=O)c1ccccn1	121.0	.	/	/
O=C(c1ccccc1)N1C[C@@H]2[C@H](c3ccccc31)[C@@H](CO)N2C(=O)c1ccccn1	.	.	.	.
C[C@@H]1CN(C)C(=O)c2cc(NS(C)(=O)=O)ccc2O[C@H]1CN(C)S(C)(=O)=O	/	/	/	.
Cc1nn(C)cc1NC(=O)C[C@H]1CC[C@H]2[C@@H](COc3ccc(NC(=O)NC(C)C)cc3C(=O)N2C)O1	.	.	?	.
O=C(Cc1cccc(C(F)(F)F)c1)Nc1ccc(S(=O)(=O)N2CCCC2)cc1	.	.	79	.
COC(=O)C(NC(=O)c1ccccc1)=C(C)C	94	.	/	/
CC(NC(=O)c1cccc(S(=O)(=O)N2CCN(Cc3ccccc3)CC2)c1)c1ccccc1Cl (stereo not given)	.	.	.	.
COc1ccc(CNC(=O)C[C@H]2C=C[C@H](NC(=O)c3ccc4c(c3)OCO4)[C@H](CO)O2)cc1	/	/	60.8	.
CN(C)CC(=O)N1[C@H](CO)[C@@H](c2ccccc2)C12CN(CCC(F)(F)F)C2	/	/	.	.
